According to PMC7579299 (Anti-Inflammatory & Anti-Allergy Agents in Medicinal …, 2020):

Columns and labels:
[1] = system: MCF-7 (human breast cancer); experiment: Anticancer MTT assay, breast cancer cells; assay type: cell-based
Outline: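 MCF-7 cells grown in DMEM with 10% FBS, penicillin and streptomycin at 37°C in 5% CO₂. About 5000 cells/well were exposed to test compound at 50-500 µg/mL (1 mg/ml DMSO working solution, 0.45-micron filtered) for 24, 48 or 72 h. MTT was added for 2 h, then lysis buffer for 4 h, and A570 was read. Viability = mean OD/control OD × 100.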

[2] = system: Human Red Blood Cell (HRBC) membrane; experiment: HRBC membrane stabilization method; assay type: cell-based
Outline: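 Human red blood cell membrane stabilization assay, run in quadruplicate with diclofenac as reference. Hemolysis in distilled water was taken as 100%. Protection was calculated as % inhibition of hemolysis = 100 × (OD control − OD sample)/OD control.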

For COc1cccc2c1C(=O)c1c(O)c3c(c(O)c1C2=O)C[C@@](O)(C(=O)CO)C[C@@H]3O[C@H]1C[C@H](N)[C@H](O)[C@H](C)O1 [Doxorubicin], the “Relative percentage activity (anticancer)” value [1] was 89.47 ± 2.87%.
O=C(O)Cc1ccccc1Nc1c(Cl)cccc1Cl [Diclofenac] was tested, and the IC50 ([2]; Homo sapiens, Erythrocyte, read-out: HRBC membrane protection IC50) was 150 nM and the “HRBC membrane average protection” value ([2]; n=4) was 82.15%.
